Laboratory results taken from ChEMBL document CHEMBL2440113, “Synthesis, radiofluorination, and in vivo evaluation of novel fluorinated and iodinated radiotracers for PET imaging and targeted radionuclide therapy of melanoma” (J Med Chem, 2013).

Legend:
[1] = Stability of the compound in saline after 6 hrs; type: physicochemical; settings: read-out: Stability
How it was run: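 Formulated radiotracer was kept in saline at room temperature; radiochemical purity was checked by analytical radio-HPLC over at least 6 h after preparation.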

[2] = test system: Lung; assay: Biodistribution in lung of C57BL/6J mouse harboring mouse B16-Bl6 cells at 9 to 12 MBq, iv after 3 hrs by PET analysis; type: ADME, organism-based; settings: in vivo
How it was run: (§1)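 Ex vivo dissection in B16Bl6-bearing C57BL/6J mice (3x10⁵ cells s.c. right shoulder), done at day 10 or 14 after implantation. The ¹⁸F tracer was given i.v. at 9-12 MBq. Mice were killed by CO₂ at 1, 2 or 3 h. Tumor, organs and tissues were excised, weighed and gamma-counted, then decay-corrected and expressed as %ID/g. n=3-6 per group; mean ± SD.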

[3] = test system: Pancreas; assay: Biodistribution in pancreas of C57BL/6J mouse harboring mouse B16-Bl6 cells at 9 to 12 MBq, iv after 3 hrs by PET analysis; type: ADME, organism-based; settings: in vivo; how it was run: as §1
[4] = test system: Spleen; assay: Biodistribution in spleen of C57BL/6J mouse harboring mouse B16-Bl6 cells at 9 to 12 MBq, iv after 3 hrs by PET analysis; type: ADME, organism-based; settings: in vivo; how it was run: as §1
[5] = test system: Mus musculus; assay: Biodistribution in colon and feces of C57BL/6J mouse harboring mouse B16-Bl6 cells at 9 to 12 MBq, iv after 3 hrs by PET analysis; type: ADME, organism-based; settings: in vivo; how it was run: as §1
[6] = test system: Mus musculus; assay: Biodistribution in cecum of C57BL/6J mouse harboring mouse B16-Bl6 cells at 9 to 12 MBq, iv after 3 hrs by PET analysis; type: ADME, organism-based, Caecum; settings: in vivo; how it was run: as §1
[7] = test system: Mus musculus; assay: Biodistribution in small intestine of C57BL/6J mouse harboring mouse B16-Bl6 cells at 9 to 12 MBq, iv after 3 hrs by PET analysis; type: ADME, organism-based; settings: in vivo; how it was run: as §1
[8] = test system: Liver; assay: Biodistribution in liver of C57BL/6J mouse harboring mouse B16-Bl6 cells at 9 to 12 MBq, iv after 3 hrs by PET analysis; type: ADME, organism-based; settings: in vivo; how it was run: as §1
[9] = test system: Blood; assay: Biodistribution in blood of C57BL/6J mouse harboring mouse B16-Bl6 cells at 9 to 12 MBq, iv after 3 hrs by PET analysis; type: ADME, organism-based; settings: in vivo; how it was run: as §1
[10] = test system: Bone; assay: Biodistribution in bones of C57BL/6J mouse harboring mouse B16-Bl6 cells at 9 to 12 MBq, iv after 3 hrs by PET analysis; type: ADME, organism-based, Bone element; settings: in vivo; how it was run: as §1
[11] = test system: Mus musculus; assay: Biodistribution in eyes of C57BL/6J mouse harboring mouse B16-Bl6 cells at 9 to 12 MBq, iv after 3 hrs by PET analysis; type: ADME, organism-based, Eye; settings: in vivo; how it was run: as §1
[12] = test system: Lung; assay: Biodistribution in lung of C57BL/6J mouse harboring mouse B16-Bl6 cells at 9 to 12 MBq, iv after 2 hrs by PET analysis; type: ADME, organism-based; settings: in vivo; how it was run: as §1
[13] = test system: Spleen; assay: Biodistribution in spleen of C57BL/6J mouse harboring mouse B16-Bl6 cells at 9 to 12 MBq, iv after 2 hrs by PET analysis; type: ADME, organism-based; settings: in vivo; how it was run: as §1
[14] = test system: Mus musculus; assay: Biodistribution in cecum of C57BL/6J mouse harboring mouse B16-Bl6 cells at 9 to 12 MBq, iv after 2 hrs by PET analysis; type: ADME, organism-based, Caecum; settings: in vivo; how it was run: as §1
[15] = test system: Blood; assay: Biodistribution in blood of C57BL/6J mouse harboring mouse B16-Bl6 cells at 9 to 12 MBq, iv after 2 hrs by PET analysis; type: ADME, organism-based; settings: in vivo; how it was run: as §1
[16] = test system: Bone; assay: Biodistribution in bones of C57BL/6J mouse harboring mouse B16-Bl6 cells at 9 to 12 MBq, iv after 2 hrs by PET analysis; type: ADME, organism-based, Bone element; settings: in vivo; how it was run: as §1
[17] = test system: Muscle tissue; assay: Biodistribution in muscle of C57BL/6J mouse harboring mouse B16-Bl6 cells at 9 to 12 MBq, iv after 2 hrs by PET analysis; type: ADME, organism-based; settings: in vivo; how it was run: as §1
[18] = test system: Nucleic Acid; assay: Ratio of drug level in tumor to muscle in C57BL/6J mouse harboring mouse B16-Bl6 cells at 9 to 12 MBq, iv after 1 hr by PET analysis; type: ADME, organism-based; settings: in vivo
How it was run: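 Ex vivo biodistribution. C57BL/6J mice bearing subcutaneous B16Bl6 tumours (3x10⁵ cells, shoulder), day 10 or 14, received [18F]tracer iv (9-12 MBq). They were killed by CO₂ at 1, 2 or 3 h. Tumours and organs were excised, weighed and gamma-counted. Results are decay-corrected % ID/g; ratios are tumour over tissue. n=3-6 per group; mean ± SD.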

[19] = test system: Lung; assay: Biodistribution in lung of C57BL/6J mouse harboring mouse B16-Bl6 cells at 9 to 12 MBq, iv after 1 hr by PET analysis; type: ADME, organism-based; settings: in vivo; how it was run: as §1
[20] = test system: Pancreas; assay: Biodistribution in pancreas of C57BL/6J mouse harboring mouse B16-Bl6 cells at 9 to 12 MBq, iv after 1 hr by PET analysis; type: ADME, organism-based; settings: in vivo; how it was run: as §1
[21] = test system: Mus musculus; assay: Biodistribution in colon and feces of C57BL/6J mouse harboring mouse B16-Bl6 cells at 9 to 12 MBq, iv after 1 hr by PET analysis; type: ADME, organism-based; settings: in vivo; how it was run: as §1
[22] = test system: Stomach; assay: Biodistribution in stomach of C57BL/6J mouse harboring mouse B16-Bl6 cells at 9 to 12 MBq, iv after 1 hr by PET analysis; type: ADME, organism-based; settings: in vivo; how it was run: as §1
[23] = test system: Blood; assay: Biodistribution in blood of C57BL/6J mouse harboring mouse B16-Bl6 cells at 9 to 12 MBq, iv after 1 hr by PET analysis; type: ADME, organism-based; settings: in vivo; how it was run: as §1
[24] = Ratio of drug level in tumor to muscle in C57BL/6J mouse harboring mouse B16-Bl6 cells at 8 to 12 MBq, iv after 1 hr by PET analysis; type: ADME, organism-based; settings: in vivo
How it was run: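 Static whole-body PET at 1 h after tail-vein injection of [18F]tracer (9-12 MBq/0.15 mL) in C57BL/6J mice carrying subcutaneous B16Bl6 shoulder tumours (3x10⁵ cells), imaged day 10 or 14. Mice under ketamine/xylazine ip. 25 min acquisition, OSEM reconstruction. ROI % ID/g = counts/g/min ÷ injected dose; ratios = tumour % ID/g ÷ organ % ID/g. n=2-8; mean ± SD.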

[25] = test system: Bone; assay: Biodistribution in bone of C57BL/6J mouse harboring mouse B16-Bl6 cells at 8 to 12 MBq, iv after 1 hr by PET analysis; type: ADME, organism-based, Bone element; settings: in vivo
How it was run: (§2)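 C57BL/6J mice were inoculated s.c. on the right shoulder with 3x10⁵ B16Bl6 cells in PBS under isoflurane, and imaged at day 10 or 14 (tumor volume 431.8 ± 154.3 mm³). The ¹⁸F tracer was given i.v. via tail vein, 8-12 MBq (methods: 9-12 MBq/0.15 mL). Under ketamine/xylazine i.p., a 25-min whole-body static PET scan ran at 1 h. ROI %ID/g = counts/g/min ÷ injected dose. n=2-8; mean ± SD.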

[26] = test system: Muscle tissue; assay: Biodistribution in muscle of C57BL/6J mouse harboring mouse B16-Bl6 cells at 8 to 12 MBq, iv after 1 hr by PET analysis; type: ADME, organism-based; settings: in vivo; how it was run: as §2
[27] = test system: Mus musculus; assay: Ratio of drug level in tumor to bone in C57BL/6J mouse harboring mouse B16-Bl6 cells at 9 to 12 MBq, iv after 3 hrs by PET analysis; settings: in vivo
[28] = test system: Mus musculus; assay: Ratio of drug level in tumor to blood in C57BL/6J mouse harboring mouse B16-Bl6 cells at 9 to 12 MBq, iv after 2 hrs by PET analysis; settings: tumour

Row | remaining at 6 h [1] | Drug uptake [2] | Drug uptake [3] | Drug uptake [4] | Drug uptake [5] | Drug uptake [6] | Drug uptake [7] | Drug uptake [8] | Drug uptake [9] | Drug uptake [10] | Drug uptake [11] | Drug uptake [12] | Drug uptake [13] | Drug uptake [14] | Drug uptake [15] | Drug uptake [16] | Drug uptake [17] | Ratio [18] | Drug uptake [19] | Drug uptake [20] | SMILES | other results
1 | > 99% | 1.6 % ID/g | 1.33 % ID/g | 1.87 % ID/g | 8.09 % ID/g | 10.79 % ID/g | 3.91 % ID/g | 1.99 % ID/g | 0.8 % ID/g | 3.27 % ID/g | 17.96 % ID/g | 1.65 % ID/g | 2.88 % ID/g | 8.94 % ID/g | 1.12 % ID/g | 1.96 % ID/g | 0.92 % ID/g | 12.12 | 1.86 % ID/g | 2.09 % ID/g | CCN(CCNC(=O)c1cnc2cc(I)ccc2n1)CCOCCOCCOCC[18F] | Drug uptake [21]: 7.17 % ID/g; Drug uptake [22]: 4.41 % ID/g; Drug uptake [23]: 1.42 % ID/g; Ratio [24]: 11.04; Drug uptake [25]: 1.98 % ID/g; Drug uptake [26]: 1.37 % ID/g; Ratio [27]: 3.7; Ratio [28]: 12.19
2 | > 99% | 2.37 % ID/g | 1.81 % ID/g | 2.35 % ID/g | 12.63 % ID/g | 29.31 % ID/g | 18.62 % ID/g | 2.6 % ID/g | 0.99 % ID/g | 3.61 % ID/g | 13.43 % ID/g | 1.72 % ID/g | 2.38 % ID/g | 12.1 % ID/g | 1.37 % ID/g | 2.13 % ID/g | 1.04 % ID/g | 9.48 | 1.75 % ID/g | 2.63 % ID/g | CCN(CCNC(=O)c1cnc2cc(I)ccc2n1)CCOCCOCCOCCOCCOCCOCCOCC[18F] | Drug uptake [21]: 7.39 % ID/g; Drug uptake [22]: 5.87 % ID/g; Drug uptake [23]: 1.15 % ID/g; Ratio [24]: 6.62; Drug uptake [25]: 2.48 % ID/g; Drug uptake [26]: 1.01 % ID/g; Ratio [27]: 2.16; Ratio [28]: 4.01
